A short description of this data set: Toxicity liver stage against HepG2, at 10uM. It is filed as cell-based. Set-up: test concentration 10 uM, cell line HepG2-A16-CD81EGFP. To be noted: human, HepG2-A16-CD81EGFP cells; read-out: INHIBITION
The gist of the method:
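Uninfected HepG2-A16-CD81EGFP cells, 3 × 10^3 per well, 1536-well, plated on prespotted compound at 10 μM final, parasite-free screening media added to match infected plates; puromycin 10 μM positive, DMSO 0.5% negative; run in parallel with 48 h PbLuc assay at 37 °C, 5% CO2; viability by CellTiter-Glo luminescence, normalized to controls.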

Structures are written as SMILES.

The results in this text go back to ChEMBL document CHEMBL4513216, “Probing the Open Global Health Chemical Diversity Library for Multistage-Active Starting Points for Next-Generation Antimalarials” (ACS Infect Dis, 2020).

Consider `O=C(NCCc1nccs1)C(c1ccccc1)n1cnnn1` (configuration not stated), for which the cytotoxicity at 10 µM came to 5.28%. Turning to `CN(C)C(=O)CN(C)C(=O)c1csc(Br)c1`, the cytotoxicity at 10 µM was 12.3%. Take `CCNC(=O)N(C)Cc1ccc(SC)c(OC)c1`: the cytotoxicity at 10 µM is -13.1%. With `COc1cc(C(=O)NCCCO)cc2occc12`, the cytotoxicity at 10 µM worked out at 5.47%. For `Cn1ccc(NC(=O)CN2C[C@@H]3CC[C@H]2CN(S(C)(=O)=O)C3)n1`, the cytotoxicity at 10 µM is -14.2%. `O=C(NCCc1coc(-c2ccc(F)cc2)n1)NC1CCC(O)CC1` (configuration not stated): the cytotoxicity at 10 µM amounted to 7.96%.

Take `CCNc1nnc(SCC(=O)N2CCN(Cc3ccc(Cl)s3)CC2)s1`: the cytotoxicity at 10 µM is 15.2%. In the case of `Cc1cnn(CC(C)NCc2nc(-c3cccnc3)no2)c1` (configuration not stated), the cytotoxicity at 10 µM was -8.86%. Turning to `Cn1cc(CNCCNc2ncc(Cl)cc2Cl)cn1`, the cytotoxicity at 10 µM is -6.42%. On to `CCN1CCN(C(=O)c2cnn(-c3ccccc3Cl)c2)CC1`, for which the cytotoxicity at 10 µM is -11.5%. Turning to `CN1CCN(C(=O)C2CCCc3[nH]ncc32)CC1` (configuration not stated), the cytotoxicity at 10 µM was determined as 0.247%. `NC(=O)c1sc2ccccc2c1C1CCN(S(=O)(=O)N2CCOCC2)C1` (configuration not stated): the cytotoxicity at 10 µM is 11.8%.

Regarding `N[C@@H]1CC[C@H](C(=O)NCc2ccc3nonc3c2)C1`, the cytotoxicity at 10 µM was -5.35%.

For `CNC(=O)Cn1c(CO)cnc1SCc1ccccc1Cl`, the cytotoxicity at 10 µM worked out at 2.6%.

With `O=S(=O)(C1CC1)N1CCC2(CCN(Cc3nccs3)CC2)CC1`, the cytotoxicity at 10 µM was 7.67%. As to `CC(C)c1nc2c(n1C)CCN(CC(=O)NCc1ccccn1)C2`, the cytotoxicity at 10 µM is -8.52%. For the compound `CN(C)C[C@@H]1C[C@@H]2CN(C(=O)Cc3cccs3)CC[C@@H]2N1C`, the cytotoxicity at 10 µM turned out to be 0.375%.

Regarding `COCc1ncc(CN2CC(Oc3c(C)cccc3C)C2)cn1`, the cytotoxicity at 10 µM is 5.12%.

In the case of `Cc1cc2ccccc2n1CCC(=O)N1CCN(C)CC1C(N)=O` (configuration not stated), the cytotoxicity at 10 µM is -1.04%.

With `CCc1nc2n(n1)CC(NCc1cc3ccccc3o1)CC2` (configuration not stated), the cytotoxicity at 10 µM came to 3.77%. For `O=C(CCCNCc1ccccc1)N1CCCn2cncc2C1` the value was -3.32%; for `Cc1nc2n(n1)CC(NCc1nc3ccccc3o1)CC2` (configuration not stated), -0.608%; for `CC1CCCN(Cc2ccnc(-c3cccnc3)n2)C1` (configuration not stated), -6.57%. For the compound `COc1ccc(CN2C[C@@H]3CN(Cc4ccoc4)C[C@@H]3C2=O)cc1`, the cytotoxicity at 10 µM was -8.37%. Regarding `COCCO[C@H]1CCN(C(=O)c2ccoc2C)[C@H]1Cc1cnn(C)c1`, the cytotoxicity at 10 µM was -6.98%. Take `CC(C)c1nnc2n1CCN(C(=O)c1ccc3c(c1)COC3)C2`: the cytotoxicity at 10 µM is -6.22%. Under `CCN(CC)C(=O)CSc1nc2cc(C)nc-2c(O)n1CC` stands 6.58%. `Cc1ccsc1C(=O)NCc1ccnc(C2CCCOC2)n1` (configuration not stated): the cytotoxicity at 10 µM is -23.6%. Take `CC(C(=O)N1CCC(Cc2ccc(F)cc2)CC1)n1ccnc1` (configuration not stated): the cytotoxicity at 10 µM is 4.57%.

For the compound `CC(C)CCN1CCc2c(C(=O)N(C)Cc3ccccn3)nn(C)c2C1`, the cytotoxicity at 10 µM was -0.449%. For `Cc1nccc(-c2ccccc2)c1C(=O)N1CCC2(CCCO2)CC1`, the cytotoxicity at 10 µM amounted to 2.34%. On to `CC(C)Nc1ccc(-c2ccnc3c2ccn3C)nn1`, for which the cytotoxicity at 10 µM was -7.94%. Take `CCCn1cc(C(=O)NC(CC(=O)O)c2ccccc2F)c(C)n1` (configuration not stated): the cytotoxicity at 10 µM was -43.9%.

`Cc1noc(Cl)c1CC(=O)NCCOc1ccc(F)cc1F`: the cytotoxicity at 10 µM is -2.64%.

Take `CNS(=O)(=O)c1ccc(C(=O)Nc2ccc3c(c2)C(=O)NC3)cc1`: the cytotoxicity at 10 µM was -8.04%. For `Cc1nn(C)cc1-c1cc(C(F)(F)F)nc(NC2CCCCC2)n1` the value was 6.9%; for `Cc1ccc2cccc(C(=O)NCC3CCN(C(C)C)C3)c2n1` (configuration not stated), -9.97%; for `CCn1cc(NC(=O)NCc2ccc3c(c2)OCO3)cn1`, -1.1%. `Cc1cnn(CC2CCCN2CCCS(C)(=O)=O)c1` (configuration not stated): the cytotoxicity at 10 µM is -8.18%. Consider `CN1CCN(c2nccc(-c3cncnc3C3CCCCC3)n2)CC1`, for which the cytotoxicity at 10 µM was -4.33%. As to `Cc1cc(CN(C)C(=O)C(c2ccccc2C)N(C)C)on1` (configuration not stated), the cytotoxicity at 10 µM is 3.65%. `Fc1ccc(-c2nc(CN3CCn4c(nnc4C4CC4)C3)co2)cc1`: the cytotoxicity at 10 µM is -7.72%.

Regarding `Cn1cnc2c(-c3cccnc3)nc(C3CCN(S(C)(=O)=O)CC3)cc21`, the cytotoxicity at 10 µM is -118%. As to `CCCn1ccc(C(=O)Nc2ccc3c(c2)C(C)(C)C(=O)N3C)n1`, the cytotoxicity at 10 µM worked out at 8.44%.

With `CCC1C(=O)NCCN1c1nccc(C)n1` (configuration not stated), the cytotoxicity at 10 µM was 0.889%. Take `COc1ccc2c(c1)nc1n2[C@@H](CNCc2ncccc2C)COC1`: the cytotoxicity at 10 µM was determined as 3.1%. For `Cc1ccsc1C(=O)N1CC(C(=O)N2CCCC2)C2(CCOCC2)C1` (configuration not stated) the value was 3.68%. `CCc1ncc(CN2CCN(c3cc(NC4CC4)nc(N)n3)CC2)cn1`: the cytotoxicity at 10 µM was -3.44%. For `CN(Cc1cccc2cnccc12)C(=O)CCc1n[nH]c2c1CCCC2`, the cytotoxicity at 10 µM was -7.27%.

As to `CC(C)S(=O)(=O)N1CCC(c2[nH]ncc2S(C)(=O)=O)C1` (configuration not stated), the cytotoxicity at 10 µM was -21.5%.

As to `CCCN(C)CC1CCN(c2ncc(Br)cn2)C1` (configuration not stated), the cytotoxicity at 10 µM is -6.68%. `O=C(c1cccnc1-n1cncn1)N1CCN(CC2CC2)CC1`: the cytotoxicity at 10 µM is -10.9%. For `O=C(Cc1ccccn1)N1CCc2ncnc(NC3CCC3)c2CC1` the value was 3.25%; for `CC(C)N(C)Cc1cnc2n1CCN(C(=O)NC1CCCC1)C2`, 4.14%; for `CCC(=O)N1CCN(CCn2cccn2)c2ncccc2C1`, -106%.

Turning to `c1cc(CN2CCC3(CCOCC3COCC3CC3)CC2)co1` (configuration not stated), the cytotoxicity at 10 µM was -2.69%.

For `Cn1ccc(CS(=O)(=O)Cc2ccccc2)cc1=O`, the cytotoxicity at 10 µM worked out at 6.02%. For `Cc1cc(C(=O)N2CCCC2)ccc1NS(C)(=O)=O`, the cytotoxicity at 10 µM was found to be 0.535%. For `CS(=O)(=O)NCCCn1ccc2ccccc21` the value was 4.77%. Take `CN1CC(Nc2nc3c(cnn3C(C)(C)C)c(=O)[nH]2)CCC1=O` (configuration not stated): the cytotoxicity at 10 µM was -4.26%. With `Cc1nn(-c2ccccc2)cc1C(=O)N1CCCC(n2cccn2)C1` (configuration not stated), the cytotoxicity at 10 µM worked out at 1.3%.

Take `Cn1ccc(C(=O)NCc2cccc(CN3CCCC3)c2)cc1=O`: the cytotoxicity at 10 µM is -3.07%. Consider `CN(C)S(=O)(=O)NCCn1nc(-c2ccccc2)n(C)c1=O`, for which the cytotoxicity at 10 µM is -2.17%. Under `Cc1ccoc1C(=O)N1CCO[C@H]2[C@H](OCCN(C)C)CC[C@@H]21` stands -5.88%; under `Cn1cc(CN2C[C@@H]3OCCN(c4ncccn4)[C@@H]3C2)cn1`, -75.1%. Regarding `Cc1cnn(CC(C)NCc2ccc(OCc3cscn3)cc2)c1` (configuration not stated), the cytotoxicity at 10 µM was -9.35%. In the case of `Cc1cc(C)n(CC2CCCCN2Cc2cscn2)n1` (configuration not stated), the cytotoxicity at 10 µM amounted to 1.78%. Regarding `CC(C)(C)c1nnc2n1C(C(=O)N1CCOCC1)CC2` (configuration not stated), the cytotoxicity at 10 µM was 1.52%. In the case of `CCn1ncnc1CN1CCc2[nH]cnc2C1Cc1ccccc1` (configuration not stated), the cytotoxicity at 10 µM was -4.94%.

Consider `CCc1noc(CN(C)C(=O)C2COc3ccccc3C2)n1` (configuration not stated), for which the cytotoxicity at 10 µM worked out at 1.3%. In the case of `COC(=O)CSCc1noc(-c2ccc(Cl)cc2)n1`, the cytotoxicity at 10 µM turned out to be 1.94%. Take `Fc1ccccc1Oc1nccnc1C1CCN(C2CCOCC2)CC1`: the cytotoxicity at 10 µM turned out to be 13.9%. For `CCN1CC2(CCNCC2)COc2ccccc2S1(=O)=O` the value was -3.06%. Regarding `CNC(=O)c1ccc(CNC(=O)c2ccc(Cl)cc2F)cc1`, the cytotoxicity at 10 µM came to 5.66%.

Consider `O=c1cc(Cn2ccnc2)nc2n1CCCN(S(=O)(=O)C1CC1)C2`, for which the cytotoxicity at 10 µM was 7.95%.

Regarding `CCn1ncc2c1C(COC)N(C(=O)Cc1cccs1)CC2` (configuration not stated), the cytotoxicity at 10 µM is -109%. For `COc1cccc(CNc2nc(O)cc(C3CC(=O)N(C)C3)n2)c1` (configuration not stated), the cytotoxicity at 10 µM is -2.24%.

Take `NC(=O)NCC(=O)N1CCCC(c2nccn2Cc2ccncc2)C1` (configuration not stated): the cytotoxicity at 10 µM turned out to be 5.07%. Regarding `CC(=O)N1[C@H](CN(C)C)C[C@@H]2CN(C(=O)c3cnc(C)cn3)CC[C@@H]21`, the cytotoxicity at 10 µM was -2.89%. Regarding `Cn1ncc2c(N3CCC3)nc(-c3ccncc3)nc21`, the cytotoxicity at 10 µM worked out at 11.8%. As to `COCCCN1Cc2cccc(NC(=O)c3cc(F)cc(F)c3)c2C1`, the cytotoxicity at 10 µM stood at 2.28%.

`CCc1nnc2ccc(NCC3(N4CCCCC4)CCOCC3)nn12`: the cytotoxicity at 10 µM was -8.39%. In the case of `O=C(Nc1cccn(Cc2ccc(F)cc2)c1=O)c1cnc[nH]1`, the cytotoxicity at 10 µM was 0.0616%. With `Cc1n[nH]c(C)c1-c1cc(-c2ccc[nH]2)nc(N)c1C#N`, the cytotoxicity at 10 µM is 12.4%. Under `CCS(=O)(=O)N1CCC2(CC(=O)N(c3cccc(C)c3)C2)C1` (configuration not stated) stands -7.79%; under `CNS(=O)(=O)c1ccc(CN2CCCN(c3ccccc3)CC2)cc1`, 10.9%; under `CCc1n[nH]c(C2CN(C(=O)CCCn3cccn3)CCO2)n1` (configuration not stated), -6.69%. For `CN1CCOCC2(CCN(Cc3ccc[nH]3)CC2)C1`, the cytotoxicity at 10 µM amounted to 0.442%. On to `CC(C)OCCCNC(=O)CS(=O)(=O)Cc1ccc(C(C)C)cc1`, for which the cytotoxicity at 10 µM was 0.239%. Under `Cc1ccsc1C(=O)N1CC(C(=O)N2CCOCC2)C2(CCOCC2)C1` (configuration not stated) stands 1.47%.

Take `OC1CCN(c2ccnc(NCCc3ccccc3Cl)n2)CC1`: the cytotoxicity at 10 µM worked out at 16.5%.

Take `O=C(NC1CC1)NC(c1ccc(F)cc1)C1CC1` (configuration not stated): the cytotoxicity at 10 µM was -0.158%. In the case of `O=S(=O)(C1CC1)N1CCC2(COCc3cnc(-c4cccnc4)nc32)C1` (configuration not stated), the cytotoxicity at 10 µM was -115%. As for `FC(F)(F)c1cc(C2CCN(c3cnccn3)CC2)n2ccnc2n1`, the cytotoxicity at 10 µM was -1.53%. Turning to `NC(=O)c1c(SCCN2CCOCC2)sc2c(O)cc(=O)[nH]c12`, the cytotoxicity at 10 µM is 1.17%.

On to `O=C(Cc1ccccc1)N1CCC2(CC1)COCCN2CC1CC1`, for which the cytotoxicity at 10 µM is -78.5%. With `N#Cc1cccc(N2CCC3(CCC(=O)N(CCCO)C3)CC2)n1`, the cytotoxicity at 10 µM is 2.11%.
